The source of these data is ChEMBL document CHEMBL2390899, “Synthesis of new 18F-radiolabeled silicon-based nitroimidazole compounds” (Bioorg Med Chem, 2013).

Data set [1] can be described thus: Half life of the compound. The class given is physicochemical.
Data set [2] is described as follows: Half life of the compound in saline at pH 5.5 by radio-HPLC and radio-TLC analysis. The format is physicochemical. An outline of the steps: (§1)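 Aqueous saline (pH 5.5) samples of the 18F compound were analysed by radio-HPLC and radio-TLC at 5, 15, 30, 60 and 120 min to follow hydrolysis of the Si–F bond. Hydrolysis was followed up to 180 min. Half-life was taken from the decay of intact tracer.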

A short description of data set [3]: Half life human plasma by radio-HPLC and radio-TLC analysis. The class given is ADME, cell-free. An outline of the steps: (§2)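 The 18F-labelled compound was incubated in human plasma at 37 °C and monitored by radio-HPLC and radio-TLC for at least 120 min. The intact fraction and the half-life were obtained from this time course.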
The nature of data set [4]: Lipophilicity, log D of the compound at pH 4. The format is physicochemical. To be noted: buffer.
In another data set the test system is Liver. The experiment in a line: Biodistribution in Wistar rat liver at 10 MBq after 90 mins by PET analysis. The class given is ADME, organism-based. The following applies: in vivo, 1.5 h.
Data set [5] in a line: Chemical stability of the compound in saline after 180 mins at pH 5.5 by radio-HPLC and radio-TLC analysis. The class given is physicochemical. The following applies: buffer, pH 5.5, 3 h. An outline of the steps: as §1
For a further data set, the system named is Heart. Put plainly: Biodistribution in Wistar rat heart at 10 MBq after 90 mins by PET analysis. The class given is ADME, organism-based. To be noted: in vivo, 1.5 h.
The species entered for data set [6] is Rattus norvegicus. Put plainly: Biodistribution in Wistar rat femur bone at 10 MBq after 90 mins by PET analysis. The class given is ADME, organism-based, Bone element. To be noted: in vivo, 1.5 h.
Data set [7] can be described thus: Lipophilicity, log D of the compound at pH 7.4. The format is physicochemical. The following applies: buffer.
A further data set deals with Intestine. The experiment in a line: Biodistribution in Wistar rat intestine at 10 MBq after 90 mins by PET analysis. The format is ADME, organism-based. To be noted: in vivo, 1.5 h.
The next data set concerns Muscle tissue. Put plainly: Biodistribution in Wistar rat muscle at 10 MBq after 90 mins by PET analysis. The class given is ADME, organism-based. To be noted: in vivo, 1.5 h.
A short description of data set [8]: Metabolic stability in human plasma assessed as compound remaining after 2 hrs by radio-HPLC and radio-TLC analysis. The format is ADME, cell-free. The following applies: read-out: Stability. An outline of the steps:
as §2

Data set [9] can be described thus: Drug degradation in water at pH 7.4 by radio-HPLC and radio-TLC analysis. The class given is physicochemical. To be noted: read-out: Drug degradation. A digest of the protocol: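 Decomposition of the 18F compound in water at pH 7.4 was followed by radio-HPLC and radio-TLC, read after 120 min.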
The species entered for data set [10] is Rattus norvegicus. Put plainly: Biodistribution in Wistar rat bladder at 10 MBq after 90 mins by PET analysis. The format is ADME, organism-based, Urinary bladder/Urine. To be noted: in vivo, 1.5 h.
A short description of data set [11]: Chemical stability of the compound in saline after 2 hrs at pH 5.5 by radio-HPLC and radio-TLC analysis. The class given is physicochemical. To be noted: read-out: Stability. A digest of the protocol: as §1
Data set [12] is described as follows: Octanol-water partition coefficient, log P of the compound. The class given is physicochemical. A digest of the protocol: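 LogP was calculated as clogP with ChemDraw 11.0.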

As for `O=[N+]([O-])c1nccn1CCC[Si]([18F])(c1cccc2ccccc12)c1cccc2ccccc12`, the half-life (in general, the time needed for the level to fall by half in the phase considered) in data set [1] was determined as 2.17 h.
Take `O=C(Cn1ccnc1[N+](=O)[O-])NCCC[Si]([18F])(c1cccc2ccccc12)c1cccc2ccccc12`: the half-life in [2] was 1 h; in data set [3], below 5 min. For the same molecule, in data set [4], the logD (as a rule, lipophilicity at a set pH, counting ionised and neutral species) is 0.12.
Take `O=[N+]([O-])c1nccn1CCOCCOCc1cn(CCC[Si]([18F])(c2cccc3ccccc23)c2cccc3ccccc23)nn1`: the half-life in data set [2] is 1 h; in data set [3], below 5 min.
Consider `CC(C)(C)[Si]([18F])(c1cccc(C(=O)NCCn2ccnc2[N+](=O)[O-])c1)C(C)(C)C`, for which the SUV in the data set on Liver is recorded as 7.3%; in the data set on Heart it was 0.5%; in the data set listed under Rattus norvegicus [6] it was 2.8%; in the data set on Intestine it was 6.5%; in the data set on Muscle tissue, 0.3%; in the data set listed under Rattus norvegicus [10] it was 9.5%. Moreover, the Stability entry in [5] is reported as “Stable”. The molecule also returned a logD in data set [7] of 2.12. Further, the remaining at 2 h came to 85% in [8] and 100% in data set [11]. The degraded in data set [9] was below 10%.
In the case of `O=C(Cn1ccnc1[N+](=O)[O-])NCC(F)(F)C(F)(F)F`, the P in data set [12] amounted to 5.7.
